Calls of active or inactive are those of the source. No cut-off for these calls is given here.

For one compound, inhibition results are on record in ChEMBL document CHEMBL4014339, “Discovery of 1,4-Benzodiazepine-2,5-dione (BZD) Derivatives as Dual Nucleotide Binding Oligomerization Domain Containing 1/2 (NOD1/NOD2) Antagonists Sensitizing Paclitaxel (PTX) To Suppress Lewis Lung Carcinoma (LLC) Growth in Vivo” (J Med Chem, 2017).

For test [1], the target named is Receptor-interacting serine/threonine-protein kinase 2 (Homo sapiens) (UniProt O43353). As to the kind of experiment: Inhibition of recombinant human N-terminal GST tagged RIPK2 (1 to 299 residues) expressed in baculovirus infected Sf9 insect cells assessed as decrease in MBP phosphorylation at 10 uM preincubated with compound followed by ATP addition measured after 60 mins by ADP-Glo assay.

The target in test [2] is T1, Nucleotide-binding oligomerization domain-containing protein 2 (Homo sapiens, UniProt Q9HC29). The experiment in a line: Inhibition of NOD2 in human PBMC-derived macrophages assessed as reduction in MDP-stimulated JNK phosphorylation at 1 to 10 uM preincubated for 1 hr followed by MDP stimulation for 1 hr by Western blot analysis.
Test [3] addresses T2, Nucleotide-binding oligomerization domain-containing protein 1 (Homo sapiens) (UniProt Q9Y239).
T2 sequence (whole entry): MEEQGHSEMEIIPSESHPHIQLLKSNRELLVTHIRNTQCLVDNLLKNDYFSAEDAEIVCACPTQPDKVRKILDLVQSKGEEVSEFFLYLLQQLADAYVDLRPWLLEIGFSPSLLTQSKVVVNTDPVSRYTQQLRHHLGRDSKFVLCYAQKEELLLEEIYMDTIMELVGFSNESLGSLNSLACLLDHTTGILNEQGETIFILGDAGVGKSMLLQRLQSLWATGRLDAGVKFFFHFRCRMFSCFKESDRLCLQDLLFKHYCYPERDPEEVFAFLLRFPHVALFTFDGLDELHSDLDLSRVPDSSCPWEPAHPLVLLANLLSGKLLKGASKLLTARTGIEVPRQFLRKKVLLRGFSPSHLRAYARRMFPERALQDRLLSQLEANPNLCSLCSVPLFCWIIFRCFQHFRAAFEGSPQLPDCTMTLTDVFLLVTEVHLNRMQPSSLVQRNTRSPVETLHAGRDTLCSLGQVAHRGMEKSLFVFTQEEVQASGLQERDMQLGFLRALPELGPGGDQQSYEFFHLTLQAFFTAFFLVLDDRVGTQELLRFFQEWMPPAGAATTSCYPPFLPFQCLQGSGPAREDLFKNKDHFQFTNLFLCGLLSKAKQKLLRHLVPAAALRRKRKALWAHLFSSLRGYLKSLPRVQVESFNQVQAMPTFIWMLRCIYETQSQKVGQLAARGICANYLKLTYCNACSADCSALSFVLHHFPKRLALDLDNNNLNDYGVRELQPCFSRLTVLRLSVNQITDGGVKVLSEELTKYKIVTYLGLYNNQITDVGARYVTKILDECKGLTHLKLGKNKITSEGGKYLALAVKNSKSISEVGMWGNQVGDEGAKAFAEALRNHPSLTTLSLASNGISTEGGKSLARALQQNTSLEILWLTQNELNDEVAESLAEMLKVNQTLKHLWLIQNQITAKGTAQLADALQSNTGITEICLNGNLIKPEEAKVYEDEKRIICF
As to the kind of experiment: Inhibition of NOD1 in human PBMC-derived macrophages assessed as reduction in C12-iE-DAP-stimulated RIP2 phosphorylation at 1 to 10 uM preincubated for 1 hr followed by C12-iE-DAP stimulation for 45 mins by Western blot analysis.

In test [4] the target is T1, Nucleotide-binding oligomerization domain-containing protein 2. The experiment in a line: Inhibition of NOD2 in human PBMC-derived macrophages assessed as reduction in MDP-stimulated ERK phosphorylation at 1 to 10 uM preincubated for 1 hr followed by MDP stimulation for 1 hr by Western blot analysis.
For test [5] the target is unchanged. As to the kind of experiment: Inhibition of NOD2 in human PBMC-derived macrophages assessed as reduction in MDP-stimulated RIP2 phosphorylation at 1 to 10 uM preincubated for 1 hr followed by MDP stimulation for 1 hr by Western blot analysis.
Test [6] shares this target. The experiment in a line: Inhibition of human NOD2 expressed in HEK293 cells assessed as suppression of MDP-stimulated ERK phosphorylation preincubated for 1 hr followed by MDP stimulation measured after 1 hr by Western blot analysis.
For test [7] the target is unchanged. The experiment in a line: Inhibition of NOD2 in human PBMC-derived macrophages assessed as reduction in MDP-stimulated IL6 mRNA expression preincubated for 1 hr followed by MDP stimulation for 90 mins by RT-qPCR analysis. The procedure, abridged: (§1)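 Human CD14+ monocytes from donor PBMC, differentiated 7 days with M-CSF 20 ng/mL to macrophages; 1.0 × 10^6 cells pretreated 1 h with compound (final 0.1% DMSO), then C12-iE-DAP 500 ng/mL or MDP 5 μg/mL for 90 min. IL-6/TNF-α mRNA by qRT-PCR, normalized to GAPDH; stimulated response set to 100%.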

Test [8] shares this target. As to the kind of experiment: Inhibition of NOD2 in human PBMC-derived macrophages assessed as reduction of MDP-mediated decrease in IkBalpha levels at 1 to 10 uM preincubated for 1 hr followed by MDP stimulation for 1 hr by Western blot analysis.
For test [9] the target is unchanged. As to the kind of experiment: Inhibition of NOD2 in human PBMC-derived macrophages assessed as reduction in MDP-stimulated IL6 mRNA expression at 10 uM preincubated for 1 hr followed by MDP stimulation for 90 mins by RT-qPCR analysis. Put shortly:
as §1

Test [10] shares this target. The experiment in a line: Antagonist activity at human NOD2 expressed in HEK-Blue cells assessed as inhibition of MDP-stimulated cell activation at 10 uM preincubated for 3 hrs followed by MDP addition measured after 20 hrs by SEAP reporter gene assay. The format is cell-based. Put shortly: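 HEK-Blue hNOD1 or hNOD2 cells preincubated with compound 3 h, then stimulated 20 h with C12-iE-DAP 50 ng/mL (NOD1) or MDP 100 ng/mL (NOD2); SEAP in supernatant quantified. Primary screen at 10 μM, hits repeated in triplicate; IC50 from dose-response, mean ± SD (n = 3), only for compounds reaching ≥50% inhibition at the screening concentration.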

For test [11] the target is unchanged. The experiment in a line: Inhibition of human NOD2 expressed in HEK293 cells assessed as suppression of MDP-stimulated JNK phosphorylation preincubated for 1 hr followed by MDP stimulation measured after 1 hr by Western blot analysis.
Test [12] shares this target. As to the kind of experiment: Inhibition of NOD2 in human PBMC-derived macrophages assessed as reduction in MDP-stimulated TNFalpha mRNA expression preincubated for 1 hr followed by MDP stimulation for 90 mins by RT-qPCR analysis. Put shortly: as §1
For test [13] the target is unchanged. As to the kind of experiment: Inhibition of human NOD2 expressed in HEK293 cells assessed as suppression of MDP-stimulated RIP2 phosphorylation preincubated for 1 hr followed by MDP stimulation measured after 1 hr by Western blot analysis.

T1 sequence (Q9HC29 whole entry, the tested form may be a part): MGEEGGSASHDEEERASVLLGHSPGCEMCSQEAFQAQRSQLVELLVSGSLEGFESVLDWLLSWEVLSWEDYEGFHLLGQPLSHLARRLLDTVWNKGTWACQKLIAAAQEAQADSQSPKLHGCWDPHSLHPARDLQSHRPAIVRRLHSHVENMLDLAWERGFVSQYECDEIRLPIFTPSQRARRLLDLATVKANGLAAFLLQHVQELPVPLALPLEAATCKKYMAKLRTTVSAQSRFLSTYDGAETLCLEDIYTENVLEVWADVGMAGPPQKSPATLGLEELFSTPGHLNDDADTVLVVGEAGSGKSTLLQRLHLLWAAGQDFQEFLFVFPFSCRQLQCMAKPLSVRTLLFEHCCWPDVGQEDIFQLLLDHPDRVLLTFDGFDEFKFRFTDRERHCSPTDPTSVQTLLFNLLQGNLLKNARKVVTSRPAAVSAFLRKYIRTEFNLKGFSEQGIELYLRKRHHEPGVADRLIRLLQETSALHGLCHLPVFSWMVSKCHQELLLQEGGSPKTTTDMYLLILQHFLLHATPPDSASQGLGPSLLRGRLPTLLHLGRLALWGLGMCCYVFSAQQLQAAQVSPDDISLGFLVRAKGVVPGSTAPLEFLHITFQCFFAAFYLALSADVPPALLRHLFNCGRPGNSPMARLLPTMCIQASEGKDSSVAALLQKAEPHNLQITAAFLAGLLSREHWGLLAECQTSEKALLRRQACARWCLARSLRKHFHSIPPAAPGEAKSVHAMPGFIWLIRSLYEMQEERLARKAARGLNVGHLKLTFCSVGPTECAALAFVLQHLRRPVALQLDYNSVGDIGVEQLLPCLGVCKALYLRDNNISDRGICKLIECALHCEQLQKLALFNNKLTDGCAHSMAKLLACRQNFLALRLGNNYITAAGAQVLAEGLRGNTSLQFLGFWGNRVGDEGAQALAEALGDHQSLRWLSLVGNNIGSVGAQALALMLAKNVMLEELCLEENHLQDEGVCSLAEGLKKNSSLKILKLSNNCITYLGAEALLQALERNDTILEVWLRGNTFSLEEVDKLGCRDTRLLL
Chain of Receptor-interacting serine/threonine-protein kinase 2 (Homo sapiens) (O43353 whole entry, the tested form may be a part): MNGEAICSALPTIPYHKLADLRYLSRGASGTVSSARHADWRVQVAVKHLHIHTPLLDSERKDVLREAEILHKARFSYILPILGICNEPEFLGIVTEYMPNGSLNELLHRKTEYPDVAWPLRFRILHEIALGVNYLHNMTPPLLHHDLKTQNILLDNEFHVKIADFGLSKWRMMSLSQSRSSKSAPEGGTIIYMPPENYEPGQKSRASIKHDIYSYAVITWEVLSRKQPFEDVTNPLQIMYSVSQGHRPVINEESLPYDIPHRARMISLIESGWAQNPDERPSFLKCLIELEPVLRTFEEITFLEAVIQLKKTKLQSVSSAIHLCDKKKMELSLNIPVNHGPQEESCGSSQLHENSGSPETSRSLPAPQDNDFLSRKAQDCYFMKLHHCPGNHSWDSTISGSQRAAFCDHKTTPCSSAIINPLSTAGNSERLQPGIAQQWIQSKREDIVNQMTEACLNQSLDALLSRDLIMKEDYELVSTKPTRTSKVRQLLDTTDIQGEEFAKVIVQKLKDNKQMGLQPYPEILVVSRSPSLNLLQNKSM

Consider `CCCNC(=O)CC[C@H]1NC(=O)c2cc(Oc3cccc(N(C)C)c3)c(NC(=O)COCc3ccccc3)cc2NC1=O`, for which the inhibition result in test [1] was “inactive”. The inhibition result in test [2], in test [3], in test [4], in test [5], in [8] and in test [9] was “Active” in each case. The inhibition entry was “Dose-dependent effect” in test [6]; “Dose-dependent effect” in test [7]; 80.4% in test [10]; “Dose-dependent effect” in test [11]; “Dose-dependent effect” in [12]; “Dose-dependent effect” in test [13].
